SUMO1-SIM PPI: modulators of SUMO1 protein-protein interactions, primary screen, biochemical, uHTS; inhibition, % at 20 µM; actives 0.33% (n = 360,000); SUMO1 binding to a labelled peptide, TR-FRET, 1 h; in the data active means inhibition above about 37%
F508del corr: F508del CFTR correction, initial screen, CFBE line, single point. CFBE cells, YFP halide quenching; stimulated with forskolin plus potentiator P3; % fluorescence drop versus neutral controls. activity (quench increase), % at 7.58 µM. actives 0.36% (n = 350,000). AID 720511, 2013;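 active means mean added fluorescence quench of at least 8% versus neutral control, with both replicates also reaching 8%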;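 further: cells transiently co-express mutant CFTR-F508del with the halide-sensitive YFP; corrector assay measuring rescue of mutant channel to the surface after 24 h compound exposure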
STEP inh: STEP phosphatase inhibitors, primary screen, biochemical, fluorescence intensity, uHTS; Tyrosine-protein phosphatase non-receptor type 5 (Homo sapiens), P54829; recombinant STEP, OMFP fluorogenic substrate; inhibition, % at 20 µM; actives 0.25% (n = 360,000);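 active means inhibition at 20 µM, scaled per plate between control wells, above about 37%, limit read from the data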
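Test system: STEP tyrosine phosphatase / Reagent: OMFP at 25 µM / Doses: 20 µM, 1% DMSO / Read-out: percent inhibition scaled to no-enzyme and uninhibited-enzyme controls, plate-pattern corrected / Detection: FITC-channel fluorescence of OMFP product / Medium: Bis-Tris buffer pH 6.0, 2.5 mM DTT, 0.005% Tween 20 / Schedule: 20 min at room temperature, dark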
Scp1 inh: Scp-1 phosphatase inhibitors, primary screen, biochemical, colorimetric, uHTS; AID 493091, 2011; inhibition, % at 20 µM; actives 0.88% (n = 340,000); Recombinant Scp1, phosphopeptide, malachite green phosphate absorbance; Carboxy-terminal domain RNA polymerase II polypeptide A small phosphatase 1 (Homo …;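 active means inhibition above about 50% at 20 µM, limit read from the data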
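System: truncated SCP-1 phosphatase (76-261aa); medium: Tris acetate buffer pH 5.5 with MgCl2 and Tween-20; incubation: 45 min room-temperature reaction, 5 min colour, 30 min stabiliser; compound: single 20 µM dose, 1% DMSO; reagent: Phosphorylated 17-residue peptide substrate; read-out: % inhibition at 20 µM; technique: colorimetric free-phosphate detection, absorbance 630 nm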
LMPTP inh: LMPTP phosphatase inhibitors, primary screen, biochemical, fluorescence intensity, uHTS | Low molecular weight phosphotyrosine protein phosphatase (Homo sapiens), P24666 | recombinant LMPTP-A, OMFP fluorogenic substrate | inhibition, % at 20 µM | actives 0.22% (n = 360,000) | AID 651560, 2012;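 active means compounds that cut the enzyme signal by at least half of the control window in the single-dose screen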
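Test system: LMPTP-A phosphatase enzyme; input: 0.625 nM LMPTP-A final; reagent: OMFP substrate, 400 µM final; compound dosing: 20 µM single dose, 3% DMSO; incubation: 50 min dark incubation at room temperature; measured by: endpoint fluorescence intensity from OMFP dephosphorylation; measure: % inhibition relative to no-enzyme and uninhibited control wells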
DNMT1 inh: human DNMT1 methyltransferase inhibitors, primary screen, biochemical, molecular beacon, fluorescence, HinP1I cleavage, uHTS; DNA (cytosine-5)-methyltransferase 1 (Homo sapiens), P26358; inhibition (reported as % activation of signal), % at 10 µM; actives 0.83% (n = 360,000); AID 588458, 2011; in the data active means inhibition above about 50%
Scp-1 conf: Scp-1 phosphatase inhibitors, retest, confirmation, biochemical, colorimetric, single concentration; shares compounds with Scp1 inh; recombinant SCP-1 catalytic domain, phosphate release, malachite green absorbance; inhibition, % at 20 µM; actives 61% (n = 2,500)
MG interference: colorimetric readout interference by compounds, confirmation, artefact control for Scp-1 inhibitor project, biochemical, single concentration | apparent inhibition (interference), % at 20 µM | shares compounds with Scp1 inh | Colorimetric interference counterscreen, malachite green absorbance 630 nm | 2,500 tested, under 10 active;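 further: compounds added after enzyme reaction finished so only phosphate colour detection is probed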
Scp1 DSF: Scp-1 binding by thermal shift, confirmation, orthogonal assay for Scp-1 inhibitor project, biophysical, differential scanning fluorimetry; shares compounds with Scp1 inh; Recombinant SCP1, Sypro Orange thermal shift Tm; thermal shift relative to vanadate control, % at 40 µM; actives 25% (n = 1,500); AID 540329, 2011;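 active means substances whose mean melting-temperature shift, as a percentage of the reference inhibitor's shift, reaches about 5.3%, limit read from the data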
Hits are given with their value; 0 = inactive; ? = inconclusive; - = no result shown. A selection: hits, their analogues and other compounds. The true share with any hit is near 1.6%.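 How the source made its calls, unless noted: active means inhibition of at least 30% at 20 µM; inactive means the rest.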

SMILES	SUMO1-SIM PPI	F508del corr	STEP inh	Scp1 inh	LMPTP inh	DNMT1 inh	Scp-1 conf	MG interference	others
C/C(N)=C(/C#N)C(=O)CSc1nnc(Nc2cccc(C)c2C)s1	0	0	0	0	0	0	-	-
CN1CCN(C(=O)C[C@H]2C[C@H]3c4cc(NC(=O)C5CCOCC5)ccc4O[C@H]3[C@@H](CO)O2)CC1	-	0	-	-	-	-	-	-
O=C(CSc1nc2ccccc2n1-c1ccccc1)Nc1ncc(Cl)cc1Cl	0	8.7	0	0	0	0	-	-
CCC[N+]1(CC#CC2(O)CCCCC2)CCOCC1	0	0	0	58.7	0	0	76.7	0	Scp1 DSF=0
NS(=O)(=O)c1ccc(N/N=C/c2ccc(O)cc2O)c([N+](=O)[O-])c1	0	?	0	0	0	0	-	-
COc1ccc(C2C(C#N)=C(N)OC3=C2C(=O)CC(C)C3)c(OC)c1OC (stereo unspecified)	0	-	0	0	0	0	-	-
COc1ccc2c(c1)sc(N)[n+]2Cc1cc(C)cc2cccnc12	0	11.0	0	0	0	0	-	-
CO[C@@H]1CN(C)C(=O)c2ccc(NC(=O)C3CCCC3)cc2OC[C@H](C)N(C(=O)CC2CC2)C[C@H]1C	-	0	-	-	-	-	-	-
O=C(C[C@H]1C[C@H]2c3cc(NC(=O)NC4CCCC4)ccc3O[C@H]2[C@@H](CO)O1)NCCc1ccccc1	-	0	-	-	-	-	-	-
O=C(O)c1cccc(NC(=O)c2cn(-c3ccccc3)nc2-c2cc3ccccc3o2)c1	0	0	0	58	56	0	80	0	Scp1 DSF=0
CCOc1ccc2[nH]c(C(=O)N/N=C/c3ccc(OC)cc3)cc2c1	0	18	0	0	0	0	-	-
CNC(=O)C[C@H]1CC[C@@H]2[C@H](COC[C@H](O)CN2Cc2ccncc2)O1	-	0	-	-	-	-	-	-
COc1ccc(CN(C(=O)/C=C/c2ccco2)C2CCS(=O)(=O)C2)cc1 (stereo unspecified)	0	0	0	87.4	0	0	45.5	0	Scp1 DSF=0
CCCN1[C@H](C(=O)NCC(F)(F)F)[C@@H](CO)[C@@H]2Cn3c(ccc(-c4ccccc4)c3=O)[C@@H]21	-	0	-	-	-	-	-	-
O=C(C[C@H]1CC[C@@H](NS(=O)(=O)c2ccccc2F)[C@H](CO)O1)NCCCN1CCOCC1	-	0	-	-	-	-	-	-
CC(C)NC(=O)N(C)C[C@H]1Oc2ccc(NC(=O)Cc3cn(C)c4ccccc34)cc2CC(=O)N([C@H](C)CO)C[C@@H]1C	-	0	-	-	-	-	-	-
Cc1nn(Cc2ccccc2Cl)c(C)c1NC(=O)c1noc(C(C)C)c1[N+](=O)[O-]	0	0	0	63	0	0	0	0
O=C(Cc1ccc(Cl)c(Cl)c1)OCC(=O)c1ccc[nH]1	0	-	0	0	0	0	-	-
C/C(=N\NC(=O)c1ccc(F)cc1)c1ccc(NC(=O)Cc2ccccc2)cc1	0	0	0	0	0	0	-	-
N#C/C(=C\c1ccc(OCc2ccccc2)cc1)C(=O)Nc1ccc(C(=O)O)cc1	-	0	-	85.5	-	-	-	-
